High-throughput results deposited in PubChem by several laboratories.
MT stabilizer: microtubule stabilizers in HeLa cells, primary screen, imaging, high-content imaging; HeLa tubulin immunostaining HCS, 24 h; share of cells brighter than vehicle mean+2SD; % tubulin-high responders, % at 10 µM; actives 0.83% (n = 200,000);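 active means plate Z-score above 3 for both tubulin-high and condensed-nucleus cell shares, with cell loss under 80%, at 10 µM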;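 further: anti alpha tubulin signal scored within the nucleus-defined area of each cell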
APP transl inh: inhibitors of APP translation via 5'UTR reporter, primary screen, APP 5'UTR luciferase, SH-SY5Y cells | SH-SY5Y APP 5'UTR-luciferase reporter, luminescence | actives 0.82% (n = 190,000) | inhibition, % at 2 µM;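 active means inhibition above a set limit, derived from the sample mean plus 3 SD, cut at about 45% in these data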
BaF3 parental: parental Ba/F3 cell viability inhibition, counter-screen for JAK2V617F inhibitor project, murine pro-B, CellTiter-Glo luminescence | CellTiter-Glo ATP luminescence | inhibition, % at 5.6 µM | actives 1.1% (n = 220,000);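 active means inhibition above a per-campaign cutoff, the mean inhibition of all tested compounds plus 3 SD, cut at about 27% in these data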
bCat nuc transl: modulators of beta-catenin nuclear translocation, primary screen, imaging, HeLa cells, immunofluorescence, high-content; nuclear translocation activity, % at 5 µM; actives 0.3% (n = 190,000); AID 1665, 2009;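 active means nuclear translocation activity above 50% at 5 µM, with a well cell count of 50 or more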;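 further: per-cell ratio of nuclear to cytoplasmic median beta-catenin stain intensity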
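assay system = human HeLa cells, endogenous beta-catenin | times = compound treatment 24 h, 37°C, 5% CO2 | detection = Anti-beta-catenin immunofluorescence on PFA-fixed, Triton-permeabilized cells, DAPI nuclei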
Ba/F3 V617F tox: reduced viability of JAK2V617F-dependent Ba/F3 cells, primary screen, JAK2V617F inhibitor project, cell-based, Ba/F3 EpoR-JAK2V617F, luminescence. ATP luminescence. inhibition, % at 5.6 µM. actives 1.1% (n = 220,000);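 active means inhibition above the campaign mean plus 3 SD over all tested compounds, cut at about 24% in these data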;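 further: cytokine-independent growth of Ba/F3 cells driven by EpoR plus mutant JAK2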
IEC-6 cytotox: cytotoxicity in IEC-6 intestinal epithelial cells, primary screen, cytotoxicity control for KLF5 inhibitor project, cell-based, luminescence; IEC-6 cytotoxicity, luminescence viability; AID 1825, 2009; inhibition, % at 5 µM; actives 0.78% (n = 290,000); in the data active means inhibition above about 22%
BaF3 tox 2: parental Ba/F3 cell viability inhibition, counter-screen for JAK2V617F inhibitor project, murine pro-B, CellTiter-Glo luminescence | shares compounds with Ba/F3 V617F tox | cells kept alive by added IL-3 | inhibition, % at 5.6 µM | actives 31% (n = 580) | AID 1520, 2009;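 active means cell growth inhibition above the hit limit set in the earlier mutant JAK2 cell screen, cut at about 27% in these data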
JAK2V617F conf: viability loss in Ba/F3 EpoR-JAK2V617F cells, confirmation, JAK2V617F inhibitor project, cell-based, luminescence, triplicate; shares compounds with Ba/F3 V617F tox; CellTiter-Glo luminescence; inhibition, % at 5.6 µM; actives 66% (n = 580);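 active means mean inhibition above the hit cutoff derived in the earlier primary screen, cut at about 25% in these data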;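 further: higher means lower luminescence from reduced cell ATP and viability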
Of the large screens only hits and unclear results are named; the others gave an inactive call (follow-up assays come after a bar, where shown). A selection: hits, their analogues and other compounds. The true share with any hit is near 2.2%.

O=C(Nc1ccc(C(F)(F)F)cc1)C1CCN(S(=O)(=O)c2ccc(N3CCCC3=O)cc2)CC1	none (no result: MT stabilizer, APP transl inh, BaF3 parental, bCat nuc transl, Ba/F3 V617F tox)
CCOC(=O)C(C)Oc1cccc2c(=O)n(CC(=O)NCc3ccc(F)cc3)ccc12 (centres undefined)	bCat nuc transl 106, Ba/F3 V617F tox 29 (no result: MT stabilizer, APP transl inh) | BaF3 tox 2 62 | JAK2V617F conf 97
CCN(CC)c1ccc2c(c1)OC(N)=C(C#N)C2c1cccnc1 (centres undefined)	MT stabilizer 20.3, APP transl inh 94.4, bCat nuc transl 65.4, Ba/F3 V617F tox 83.5 | BaF3 tox 2 78.4 | JAK2V617F conf 97.7
CCCN(C(=O)c1ccco1)c1nnc(-c2ccccc2C)s1	none
CCOC(=S)SCC(=O)Nc1nc(-c2ccc(Br)cc2)cs1	Ba/F3 V617F tox 27 | BaF3 tox 2 71 | JAK2V617F conf 99
CC(=O)Nc1cc2c3c(c1)CC(=O)N3CCC2	none (no result: MT stabilizer, APP transl inh, BaF3 parental, bCat nuc transl, Ba/F3 V617F tox)
Fc1ccc(N2CCN(Cc3ccccn3)CC2)cc1	Ba/F3 V617F tox 63 | BaF3 tox 2 inactive | JAK2V617F conf inactive
NC1=NC(=O)/C(=C\c2ccsc2)S1	none
C/C(=N/NC(=O)c1ccc2c(c1)OCO2)c1ccc(Br)s1	none
COc1ccc(C)cc1NC(=O)c1sc2ncn(CC(=O)N3CCCCC3)c(=O)c2c1C	none (no result: MT stabilizer, APP transl inh, BaF3 parental, bCat nuc transl, Ba/F3 V617F tox)
Cn1nc(C(=O)NCCCN2CCCCC2)c2c1-c1ccccc1S(=O)(=O)C2	none (no result: MT stabilizer, APP transl inh, BaF3 parental, bCat nuc transl, Ba/F3 V617F tox)
Oc1ccc(C=NC2CCCCC2)c(O)c1	none
C/C=C/COC(=O)c1[nH]c2c(c1C)C(=O)CC(c1ccc(N(C)C)cc1)C2 (centres undefined)	none
Cc1nc(N=C(N)N)nc2ccccc12	Ba/F3 V617F tox 33.5 | BaF3 tox 2 28.9 | JAK2V617F conf 50.9
Cc1cc(SCC(=O)N/N=C/c2ccc(O)c(O)c2)c(C)cc1Br	Ba/F3 V617F tox 44 | BaF3 tox 2 inactive | JAK2V617F conf 85
O=C(Nc1ccc(NC(=S)NC(=O)C(c2ccccc2)c2ccccc2)cc1)c1ccccc1	MT stabilizer 39.5, Ba/F3 V617F tox 28.1 (no result: bCat nuc transl) | BaF3 tox 2 29.0 | JAK2V617F conf 63.6
CC(=O)c1ccc(Sc2nnnn2-c2ccccc2)c([N+](=O)[O-])c1	Ba/F3 V617F tox 44.1 | BaF3 tox 2 inactive | JAK2V617F conf 83.2
O=C(O[C@@H]1OC2COC(=O)c3cc(O)c(O)c(O)c3-c3c(cc(O)c(O)c3O)C(=O)O[C@@H]([C@H]1O)[C@@H]2O)c1cc(O)c(O)c(O)c1	Ba/F3 V617F tox 48 | BaF3 tox 2 inactive | JAK2V617F conf inactive
CCC(C)C(=O)Nc1c2c(nc3c1CCC3)CCCC2 (centres undefined)	Ba/F3 V617F tox 32 | BaF3 tox 2 inactive | JAK2V617F conf inactive
Cc1ccc(NC(=O)c2ccc([N+](=O)[O-])o2)cc1C	Ba/F3 V617F tox 37, IEC-6 cytotox 45 | BaF3 tox 2 31 | JAK2V617F conf 93
COCCCNc1ncnc2c1nc1n2CCCC1	none (no result: MT stabilizer, APP transl inh, BaF3 parental, bCat nuc transl, Ba/F3 V617F tox)
COCCNC(=O)CN(C(=O)c1ccc(N2CCCC2)nc1)c1ccc(F)c(Cl)c1	none (no result: MT stabilizer, APP transl inh, BaF3 parental, bCat nuc transl, Ba/F3 V617F tox)
COc1ccc(F)cc1C(=O)C1CCCN(C(=O)c2cccc(N(C)C)c2)C1 (centres undefined)	Ba/F3 V617F tox 101.8 | BaF3 tox 2 inactive | JAK2V617F conf inactive
COc1ccc(OCC(O)Cn2c(=N)n(Cc3ccccc3)c3ccccc32)cc1 (centres undefined)	Ba/F3 V617F tox 68.5 | BaF3 tox 2 inactive | JAK2V617F conf 34.9
COc1ccc(-c2cc3nc(C)n(N)c(=O)c3s2)cc1	Ba/F3 V617F tox 41 (no result: MT stabilizer, APP transl inh) | BaF3 tox 2 56 | JAK2V617F conf 40
C1=C(c2ccccc2)Nc2ccccc2N=C1c1ccccc1	Ba/F3 V617F tox 101.7 | BaF3 tox 2 inactive | JAK2V617F conf inactive
